High-throughput results (PubChem)
FAS-TE inh: FAS thioesterase (human) inhibition; AID 602261; recombinant FAS-TE, OMFH fluorogenic substrate, fluorescence endpoint; inhibition, % at 15 µM; hit rate 0.67% among 360,000;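 active means compounds whose normalised, plate-corrected inhibition of enzyme fluorescence in the single-dose primary screen is 50% or more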;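 further: 0% = DMSO with enzyme and 100% = substrate without enzyme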
SENP1 inh: blocks the human SENP1 SUMO protease catalytic domain; inhibition, % at 10 µM; hit rate 0.21% among 360,000; AID 624204; recombinant SENP1 catalytic domain, CyPet-SUMO1-YPet FRET cleavage; Q9P0U3;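 active means inhibition at least 30% at 10 µM, raw YFP signal under a set limit, fluorescence ratio 0.5 to 1.5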;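 further: 0% = enzyme with DMSO and 100% = no enzyme wells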
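Material – human SENP1 catalytic domain · Input – SENP1 enzyme, 20 pM final · Compound dosing – single concentration of 10 µM compound, 0.5% DMSO final · Timing – enzyme reaction for 50 min at room temperature, dark · Measured by – FRET fluorescence in CFP and YFP emission channels · Control set – no-enzyme wells low, DMSO-plus-enzyme wells high control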
ADAM17 inh: ADAM17 inhibition, QFRET primary screen; recombinant ADAM17, EDANS/DABCYL FRET peptide cleavage; hit rate 0.83% among 370,000; AID 720648; inhibition, % at 6.95 µM;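 active means inhibition above the mean of compounds lying between control limits plus 3 SD, set per campaign, cut at about 8.5% in these data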;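 further: 0% = DMSO-only wells as the low control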
ADAM10 inh: inhibitors of human ADAM10; hit rate 0.62% among 370,000; recombinant ADAM10, EDANS/DABCYL FRET peptide cleavage, 3 h; inhibition, % at 7 µM; O14672; AID 720582;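 active means inhibition above a per-campaign cutoff equal to the mean of compounds falling between control-based bounds plus 3 SD, cut at about 20% in these data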;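 further: 0% = DMSO wells while the 100% control is not disclosed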
Target sequence (O14672 214-748 limits assumed): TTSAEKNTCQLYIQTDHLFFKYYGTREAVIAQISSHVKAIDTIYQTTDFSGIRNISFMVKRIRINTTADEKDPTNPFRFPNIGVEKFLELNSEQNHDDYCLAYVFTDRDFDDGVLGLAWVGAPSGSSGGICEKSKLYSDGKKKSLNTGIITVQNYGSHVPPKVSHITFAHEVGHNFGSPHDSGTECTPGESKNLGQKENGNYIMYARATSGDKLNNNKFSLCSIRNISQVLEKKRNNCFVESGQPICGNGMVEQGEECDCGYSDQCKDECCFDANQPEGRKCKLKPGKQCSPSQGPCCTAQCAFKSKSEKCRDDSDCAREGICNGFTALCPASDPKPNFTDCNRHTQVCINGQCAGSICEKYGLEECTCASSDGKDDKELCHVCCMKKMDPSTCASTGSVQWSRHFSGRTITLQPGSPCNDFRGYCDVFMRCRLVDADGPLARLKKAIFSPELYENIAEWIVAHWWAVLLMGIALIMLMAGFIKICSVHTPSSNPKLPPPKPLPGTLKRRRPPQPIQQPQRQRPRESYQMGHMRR
FAS-TE inh conf: FAS thioesterase (human) inhibition, confirmation | shares compounds with FAS-TE inh | recombinant FAS-TE, OMFH fluorogenic substrate, fluorescence | inhibition, % at 15 µM | hit rate 45% among 2,300;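 active means compounds inhibiting the enzyme by at least 50% at 15 µM in any one of the replicates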;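 further: 0% = enzyme with DMSO only and 100% = wells lacking enzyme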
Starred values were filed as active, the others as inactive; x = not tested or not shown. An excerpt weighted towards active compounds, which were near 1.9% of everything screened.

SMILES	FAS-TE inh	SENP1 inh	ADAM17 inh	ADAM10 inh	FAS-TE inh conf
COC(=O)C1CN(Cc2cn(Cc3ccc(F)cc3)nn2)CCS(=O)(=O)N1Cc1ccc(OC)cc1 (configuration not stated)	x	x	3	7	x
COc1cc(NC(=O)CSc2nc(C)cc(=O)[nH]2)cc(OC)c1	x	x	0	-12	x
C[C@@]12C(=O)Nc3ccc(Br)cc3C(=O)N1[C@H]1c3ccccc3OC[C@@H]1[C@@H]2c1ccccc1	88*	-3	x	x	17
C=CCN1[C@@H](CC(C)C)COc2cccc(F)c2S1(=O)=O	x	x	-4	3	x
Cc1c(CN2CCCC(CO)(Cc3cccc(Cl)c3)C2)cnn1C (configuration not stated)	-2	1	-3	10	x
CCCCc1c(-c2ccccc2OC)ncn1C1CCCCC1	x	x	-1	0	x
CC(=O)NCCn1c(SCc2cccc([N+](=O)[O-])c2)nc2ccccc2c1=O	53*	3	-8	-7	12
CN(C)S(=O)(=O)c1ccc(C(=O)Nc2cc(S(=O)(=O)Nc3ccccc3Cl)ccc2N2CCCCC2)cc1	73*	6	-5	-13	22
N#CCCSc1nc(N2CCOCC2)c2c(c1C#N)CCCC2	55*	-1	-3	5	62*
CC[C@@]12C(=O)N(c3ccc(OC)cc3)C(=O)N1[C@H](c1cccc(C)c1)[C@@H]1C(=O)N(Cc3ccccc3)C(=O)[C@@H]12	13	3	x	x	x
CC(=O)N1CCCN(S(=O)(=O)c2ccc3c(c2)c(=O)n(C)c(=O)n3C)CC1	x	x	2	5	x
CN(C)C(=O)c1ccc(-c2cc3onc(-c4ccccc4)c3c(=O)n2C)cc1	-85	2	0	-2	x
CN(Cc1ccccc1)C(=O)c1ccc(NC(=O)Cc2ccc(NC(=O)C3CCN(S(=O)(=O)c4cccc([N+](=O)[O-])c4)CC3)cc2)cc1	68*	0	2	1	19
CCc1nc2c(OCc3ccc(C(F)(F)F)cc3)cccn2c1N(C=O)Cc1ccc(OC)cc1	57*	-1	6	-5	52*
C[C@@H](c1ccccc1)N1C[C@H](COCc2ccccc2)Oc2cc(N3CCC[C@H]3C(N)=O)ccc2S1(=O)=O	2	1	-2	-6	x
CC(=O)c1cc(-c2ccccc2)c(=O)n2c1CCC2	x	x	-1	-8	x
Cc1nc(N2CCN(S(=O)(=O)c3ccccc3C#N)CC2)c2c(-c3cccs3)csc2n1	51*	-21	-4	2	30
O=C(CCc1ccccc1-c1ccccc1CCNC(=O)c1ccccc1)NCc1ccccc1	x	x	-2	2	x
O=C(CNC(=O)c1ccc2c(c1)OCO2)N/N=C/c1cccc([N+](=O)[O-])c1	55*	1	-1	3	30
COc1ccc(-c2nnc(SCC(=O)N/N=C\C=C/c3ccco3)n2-c2ccc(C)cc2)cc1	x	x	7	10	x
CN(C(=O)c1cccc(NC(=O)Cc2ccc(NC(=O)C3CCCN(S(=O)(=O)c4cccc([N+](=O)[O-])c4)C3)cc2)c1)C1CCCCC1 (configuration not stated)	73*	1	6	19	16
CN(C)CCCNC(=O)CC1C[C@H](C(=O)N2CCOCC2)[C@@]2(CCC3CCCC3)c3[nH]c4ccccc4c3CCN2C1=O (some centres not stated)	78*	2	-1	-19	86*
CCCCN(C=O)c1c(CC)nc2c(OCc3ccc(Cl)cc3Cl)cccn12	55*	-6	-1	14	61*
O=C(/C=C/c1cccc([N+](=O)[O-])c1)NCCSCc1c(Cl)cccc1Cl	65*	2	1	-6	53*
Cc1c(Br)c([N+](=O)[O-])nn1CC(=O)N1CCc2ccccc2C1	64*	2	4	-4	59*
O=C(Cn1cnc2cc([N+](=O)[O-])ccc2c1=O)NC1CCS(=O)(=O)C1 (configuration not stated)	5	-14	-2	-9	x
COC(=O)[C@]12C[C@H](CC(=O)NCc3ccc(C)o3)C(=O)N(Cc3cccc4ccccc34)C1=C[C@H](C(C)(C)C)O[C@@H]2C	x	x	4	5	x
O=C(C(=O)N1CCC(CNS(=O)(=O)c2ccccc2OC(F)(F)F)CC1)c1cccs1	x	x	-3	-14	x
Cc1ccc(NC(=O)[C@@H]2CC(=O)O[C@@H]2c2ccccc2)cc1C	x	x	-3	-3	x
